# Experimental data from ChEMBL document CHEMBL2375235, “Synthesis, radioiodination and in vivo screening of novel potent iodinated and fluorinated radiotracers as melanoma imaging and therapeutic probes” (Eur J Med Chem, 2013).
# Tests used:
# [1] = Drug uptake in tumor of C57BL/6J mouse xenografted with mouse B16F0 cells at 3.7 MBq, iv after 72 hrs by gamma scintigraphic imaging analysis relative to control; assay type: ADME, organism-based, Neoplasm; conditions: in vivo
# Procedure, shortened: (§1)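 Male C57BL/6J mice (6-8 weeks) bearing subcutaneous B16F0 tumours (3×10^5 cells in PBS, right flank, isoflurane anaesthesia); on day 14 after implant, [125I]-labelled tracer given i.v. via tail vein, 3.7 MBq/mouse, in physiological serum (some tracers in 5% ethanol/physiological serum); 3-8 animals per compound. Under i.p. ketamine (100 mg/kg)–xylazine (10 mg/kg), 10 min planar scintigrams acquired in prone position, 15% window on 35 keV peak.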
# [2] = Drug uptake in tumor of C57BL/6J mouse xenografted with mouse B16F0 cells at 3.7 MBq, iv after 3 hrs by gamma scintigraphic imaging analysis relative to control; assay type: ADME, organism-based, Neoplasm; conditions: in vivo; procedure, shortened: as §1
# [3] = Drug uptake in tumor of C57BL/6J mouse xenografted with mouse B16F0 cells at 3.7 MBq, iv after 1 hr by gamma scintigraphic imaging analysis relative to control; assay type: ADME, organism-based, Neoplasm; conditions: in vivo; procedure, shortened: as §1
# [4] = Drug uptake in tumor of C57BL/6J mouse xenografted with mouse B16F0 cells at 3.7 MBq, iv after 5 days by gamma scintigraphic imaging analysis relative to control; assay type: ADME, organism-based, Neoplasm; conditions: in vivo, 120 h; procedure, shortened: as §1
# [5] = Drug uptake in tumor of C57BL/6J mouse xenografted with mouse B16F0 cells at 3.7 MBq, iv after 10 days by gamma scintigraphic imaging analysis relative to control; assay type: ADME, organism-based, Neoplasm; conditions: in vivo, 240 h; procedure, shortened: as §1
# [6] = Ratio of drug uptake in tumor to muscle in C57BL/6J mouse xenografted with mouse B16F0 cells at 3.7 MBq, iv after 1 hr; conditions: in vivo
# [7] = Drug uptake in tumor of C57BL/6J mouse xenografted with mouse B16F0 cells at 3.7 MBq, iv after 6 hrs by gamma scintigraphic imaging analysis relative to control; assay type: ADME, organism-based, Neoplasm; conditions: in vivo; procedure, shortened: as §1
# [8] = Drug uptake in tumor of C57BL/6J mouse xenografted with mouse B16F0 cells at 3.7 MBq, iv after 24 hrs by gamma scintigraphic imaging analysis relative to control; assay type: ADME, organism-based, Neoplasm; conditions: in vivo; procedure, shortened: as §1
# [9] = Drug uptake in tumor of C57BL/6J mouse xenografted with mouse B16F0 cells at 3.7 MBq, iv after 14 days by gamma scintigraphic imaging analysis relative to control; assay type: ADME, organism-based, Neoplasm; conditions: in vivo, 336 h; procedure, shortened: as §1
# [10] = Drug uptake in tumor of C57BL/6J mouse xenografted with mouse B16F0 cells at 3.7 MBq, iv after 7 days by gamma scintigraphic imaging analysis relative to control; assay type: ADME, organism-based, Neoplasm; conditions: in vivo, 168 h; procedure, shortened: as §1
# Mus musculus = assay: Toxicity against C57BL/6J mouse xenografted with mouse B16F0 cells assessed as mortality at 3.7 MBq, iv after 2 days; assay type: organism-based; conditions: in vivo, 48 h
# Procedure, shortened: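 Male C57BL/6J mice (6-8 weeks) were inoculated s.c. on the right flank with 3×10^5 B16F0 cells in 0.1 mL PBS under 2% isoflurane. On day 14 after implant they received the [125I]-labelled tracer i.v. via the tail vein at 3.7 MBq/mouse, in physiological serum (5% ethanol in physiological serum for non-salt forms), with 3–8 animals per compound. Survival was recorded 2 days post-injection.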
Drug uptake [1] [% ID/g],Drug uptake [2] [% ID/g],Drug uptake [3] [% ID/g],Drug uptake [4] [% ID/g],Drug uptake [5] [% ID/g],Ratio [6],Drug uptake [7] [% ID/g],Drug uptake [8] [% ID/g],Drug uptake [9] [% ID/g],Drug uptake [10] [% ID/g],Structure (SMILES),Activity (Mus musculus)
10,12.3,10.8,5.6,1.9,5.76,13.9,15,1.3,3.3,CCN(C/C=C/CF)CCNC(=O)c1cnc2cc([125I])ccc2n1.Cl,–
3.8,7.8,6.8,2.7,0.8,–,7.2,6.8,0.3,1.5,CCN(CCNC(=O)c1cnc2cc([125I])ccc2n1)CCOCCOCCOCCOCCOCCOCCOCCF,–
11,14.5,13,8.6,3.7,5.76,15.9,15.6,1.8,5.3,CCN(CCNC(=O)c1cnc2cc([125I])ccc2n1)Cc1cn(CCF)nn1.Cl,–
8.6,12.1,11.7,5.8,1.3,5.76,12.1,12.4,0.6,2.7,CCN(CCNC(=O)c1cnc2cc([125I])ccc2n1)CCOCCOCCOCCF.Cl,–
8.5,13.5,10,5.4,1.4,–,15.3,11.4,0.8,3,CCN(CCCF)CCNC(=O)c1cnc2cc([125I])ccc2n1,–
14.9,18.3,12.3,11.6,4.2,5.76,23.3,23.5,2.2,8,CCN(CC#CCF)CCNC(=O)c1cnc2cc([125I])ccc2n1.Cl,–

Structure (SMILES),Drug uptake [1] [% ID/g],Drug uptake [2] [% ID/g],Drug uptake [3] [% ID/g],Drug uptake [4] [% ID/g],Drug uptake [5] [% ID/g],Ratio [6],Drug uptake [7] [% ID/g],Drug uptake [8] [% ID/g],Drug uptake [9] [% ID/g],Drug uptake [10] [% ID/g],Activity (Mus musculus)
CCN(CCF)CCNC(=O)c1cnc2cc([125I])ccc2n1.Cl,20,22.5,21.4,8.4,1.6,–,25,24.8,0.6,–,Toxic
